Compound activity from PubChem BioAssay.
EP2 mod: modulators of human EP2 prostaglandin E2 receptor | P43116 | EP2-expressing cells, cAMP HTRF FRET, PGE2 co-stimulation | induction, % at 25 µM | 0.83% of 260,000 active;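 active = compounds whose cAMP rise, as percent of the full-agonist control response, exceeds 60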;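 note: rat C6 glioma line stably carrying human EP2 under a CMV promoter; the protocol text gives 20 µM as final concentration; 100% = response of wells given 1 µM PGE2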
NPY-Y2 antag: antagonists of human neuropeptide Y receptor Y2. P49146. NPY-Y2 expressing cells, antagonist mode. inhibition, % at 2.7 µM. 0.99% of 140,000 active. AID 793; in the data active = inhibition above about 17%;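 note: 0% = vehicle with agonist challenge and 100% = reference antagonist with challenge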
Target sequence (P49146 whole entry, looked up): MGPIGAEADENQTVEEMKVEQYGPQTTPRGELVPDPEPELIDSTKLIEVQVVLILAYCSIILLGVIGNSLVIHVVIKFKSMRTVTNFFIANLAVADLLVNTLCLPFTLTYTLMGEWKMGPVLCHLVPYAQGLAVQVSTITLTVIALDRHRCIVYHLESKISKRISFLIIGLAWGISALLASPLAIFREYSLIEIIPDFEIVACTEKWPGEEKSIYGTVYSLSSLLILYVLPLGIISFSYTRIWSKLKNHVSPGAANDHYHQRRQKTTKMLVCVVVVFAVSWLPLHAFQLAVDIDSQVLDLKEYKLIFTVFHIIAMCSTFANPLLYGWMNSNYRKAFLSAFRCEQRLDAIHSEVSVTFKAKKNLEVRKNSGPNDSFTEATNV
NPY-Y2 PAM-ag: human NPY-Y2 potentiation or agonism, primary screen | P49146 | cells expressing NPY-Y2, potentiator/agonist read-out | activation, % at 3.6 µM | 0.45% of 220,000 active | AID 1359; in the data active = activation above about 27%;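 note: cells stimulated with NPY near EC25 plus isoproterenol at EC100; 0% = vehicle plus submaximal agonist and 100% = vehicle plus saturating agonist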
PGE2 EP2 inh: inhibitors of human EP2 prostaglandin E2 receptor; inhibition, % at 25 µM; C6 glioma cells expressing human EP2, cAMP TR-FRET; cells stimulated with saturating PGE2; P43116; 0.52% of 260,000 active;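 active = percent inhibition above 40 after rounding to a whole number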;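 note: rat C6 glioma host cells with rolipram phosphodiesterase inhibitor present; the protocol text gives 20 µM as final concentration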
NPY-Y1 antag: NPY-Y1 (human) receptor antagonism; P25929; HEK293-CNG Y1 cells, membrane potential fluorescence; NPY at EC95, then isoproterenol; 1% of 200,000 active; inhibition, % at 3.6 µM;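 active = inhibition above the campaign mean inhibition of all tested compounds plus 3 SD, cut at about 20% in these data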;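 note: 0% = DMSO wells given NPY plus isoproterenol and 100% = isoproterenol alone without NPY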
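Assay system: HEK293 cells with Y1 receptor plus CNG channel | Probe or stimulus: NPY (25 nM), isoproterenol (1 µM), Ro 20-1724 (25 µM) | Timing: Compound incubation 1 h at room temperature, readout 45 min post-stimulation | Measured by: Membrane-potential fluorescent dye readout | Benchmarks: High control isoproterenol alone, low control NPY with isoproterenol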
NPY1 pot ag: potentiates or activates human NPY-Y1 receptor; AID 1304; P25929; 0.37% of 220,000 active; activation, % at 3.6 µM; NPY-Y1 expressing cells, potentiator/agonist activation; in the data active = activation above about 33%, passing the limit was not always enough;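 note: cells stimulated with NPY at EC10 then isoproterenol at EC100; 0% = low agonist plus stimulus and 100% = saturating agonist plus stimulus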
NPY-Y1 antag ct: counter-screen for NPY-Y2 antagonists: human NPY-Y1 antagonism; shares compounds with NPY-Y2 antag; cell-based NPY-Y1 antagonism counterscreen; inhibition, % at 3.6 µM; 19% of 710 active; in the data active = inhibition above about 20%;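 note: cells challenged with NPY then isoproterenol with cAMP sensed through a CNG channel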
NPY-Y2 ant conf: confirmation of human neuropeptide Y receptor Y2 antagonists. shares compounds with NPY-Y2 antag. HEK293 NPY-Y2 CNG channel, membrane potential fluorescence. inhibition, % at 2.8 µM. 32% of 710 active. AID 1257;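 active = mean inhibition of triplicate wells above the hit cutoff set in the primary screen, cut at about 17% in these data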;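 note: 0% = DMSO with NPY challenge and 100% = BIIE0246 high control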
* hit, by the source's call; · = no result shown. In the library only some 2.8% were active in any assay of this set; here they are far more common.

SMILES	EP2 mod	NPY-Y2 antag	NPY-Y2 PAM-ag	PGE2 EP2 inh	NPY-Y1 antag	NPY1 pot ag	NPY-Y1 antag ct	NPY-Y2 ant conf
O=C(c1cncnc1)N1CCC(n2nnc(-c3ccc(F)cc3)n2)CC1	2.1	·	·	·	·	·	·	·
Cn1c(-c2sc3ccccc3c2Cl)n[nH]c1=S	1.0	17.3*	-26.1	13.5	18.3	-29.8	14.8	12.1
C=CCNc1nc(N2CCCC2)nc2ccccc12	-18.0	19.9*	3.7	·	10.6	-32.6	19.5	18.6*
CC(C)NC(=O)CSc1nncn1-c1ccccc1	32.9	18.2*	2.6	0.3	0.6	5.2	0.1	1.0
Cc1ccc(COn2c(-c3ccc(Cl)cc3)nc3ccc([N+](=O)[O-])cc32)cc1	21.8	6.3	-4.0	6.8	8.8	-6.2	·	·
c1ccc(-c2nc(CSc3nnc(-c4cccs4)o3)cs2)cc1	-38.0	20.2*	2.0	17.6	-2.8	-0.2	15.5	20.1*
C#CCn1c(=NC(=O)c2cccs2)sc2cccc(OC)c21	-152.8	23.2*	-52.2	·	15.7	-59.6	14.2	10.6
Cc1ccc(NC(=O)c2ccco2)c(NC(=O)c2ccccc2)c1	-30.0	·	·	8.0	·	·	·	·
CCOc1cccc(/C(O)=C2/C(=O)C(=O)N(CCCOC)C2c2ccco2)c1 (configuration not stated)	-10.8	·	·	7.8	·	·	·	·
CCN1/C(=C2\OC(=S)N(C)C2=O)Sc2ccccc21	31.3	19.5*	5.2	·	-0.8	11.2	-1.0	11.7
Fc1ccc(Cn2nnnc2CN2CCN(C3CCCCC3)CC2)cc1	-25.3	19.9*	-14.6	11.4	18.3	-20.7	11.6	11.4
CCc1nc(C(N)=O)c2[nH]c(=O)n(-c3ccccc3Cl)c2n1	10.4	·	·	·	·	·	·	·
CNS(=O)(=O)c1ccc(OC)c(-c2nnc3c4ccccc4c(C)nn23)c1	16.2	3.9	-21.4	-9.2	6.2	-5.6	·	·
OCCOCCN1CCN(C(c2ccccc2)c2ccc(Cl)cc2)CC1 (configuration not stated)	14.6	4.6	4.1	19.6	4.6	1.4	·	·
CC1CCN(C(=O)CSc2nnc3c4ccccc4nc(C(C)(C)C)n23)CC1	-26.9	·	·	6.0	·	·	·	·
N#Cc1nc(-c2ccc(Cl)cc2)oc1NCc1cccc2c1OCO2	-59.6	19.8*	-7.1	9.8	12.1	-38.2	21.1*	19.6*
COc1ccc(N2C(=O)/C(=C\c3ccco3)N=C2SCC(=O)N(C(C)C)C(C)C)cc1Cl	21.0	17.9*	-1.8	7.7	5.5	-11.5	7.7	9.8
C=CCNC(=S)Nc1ncc(C)s1	-53.8	·	·	13.5	·	·	·	·
CCC(CN1CCOCC1)NC(=O)Cc1c(C)nc(OC)nc1OC (configuration not stated)	-10.7	·	·	1.6	·	·	·	·
CCN(CC)c1nc2cc(OC)ccc2cc1C#N	22.3	23.2*	15.1	·	2.8	-1.9	1.4	4.5
CC1CCCC(NC(=O)COC(=O)CSc2ccc3ccccc3c2)C1C (configuration not stated)	33.8	18.8*	-18.4	7.3	16.8	-44.4	28.1*	21.6*
CC(=O)N/N=C/c1c(C)[nH]n(-c2ccccc2)c1=O	29.1	·	2.9	5.9	6.9	-8.4	·	·
CCOc1nc(SCCOc2ccccc2)nc(N(C)C)n1	40.3	23.4*	-7.5	9.4	-0.2	-19.7	10.3	12.8
O=c1c2c(n3cnnc3n1-c1ccccc1)-c1ccccc1CC21CCCC1	20.1	2.7	8.7	6.5	1.2	3.1	·	·
CCCCOc1ccccc1NC(=O)Cn1c(-c2nonc2N)nc2ccccc21	13.0	51.0*	-0.8	12.4	7.1	-7.1	50.5*	92.7*
CCCCc1n[nH]c(=S)n1Cc1ccccc1	19.1	·	-18.3	11.0	1.0	14.6	·	·
COc1ccc2c(c1)C(O)CC1(CCN(CC(O)c3ccc(F)cc3)CC1)O2 (configuration not stated)	-31.6	·	·	2.5	·	·	·	·
